Test results reported in ChEMBL document CHEMBL3526116, “Toxicological evaluation of acyl glucuronides of nonsteroidal anti-inflammatory drugs using human embryonic kidney 293 cells stably expressing human UDP-glucuronosyltransferase and human hepatocytes” (Drug Metab Dispos, 2011).

Key:
[1] = Drug level in cell culture medium treated with ketoprofen at 1 mM measured at 6 hrs by LC-MS/MS analysis in presence of acyl glucuronidation inhibitor (-)-borneol; assay type: physicochemical; settings: 1000 µM
[2] = Drug level in cell culture medium treated with ketoprofen at 1 mM measured at 6 hrs by LC-MS/MS analysis in absence of acyl glucuronidation inhibitor (-)-borneol; assay type: physicochemical; settings: 1000 µM
Nucleic Acid [3] = assay: Ratio of drug level in human hepatocytes to HEK293 cells expressing UGT1A3 treated with ketoprofen at 1 mM; assay type: ADME, cell-based, Hepatocyte; settings: 1000 µM
Procedure, shortened: (§1)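 Acyl glucuronide in cell fraction (pmol/2 x 10^5 cells) by LC-MS/MS after 6 h exposure in human hepatocytes without (-)-borneol, set against HEK/UGT1A3 cells (2 x 10^5 cells/well, DMEM with 0.5% FBS) exposed to the same drug level; cells pelleted at 3000 x g, resuspended in PBS, extracted with methanol/acetic acid.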

Hepatocyte [4] = assay: Drug level in human hepatocytes assessed per 2 x 10^5 cells treated with ketoprofen at 1 mM measured at 6 hrs by LC-MS/MS analysis in absence of acyl glucuronidation inhibitor (-)-borneol; assay type: ADME, cell-based; settings: 1000 µM
Hepatocyte [5] = assay: Drug level in human hepatocytes assessed per 2 x 10^5 cells treated with ketoprofen at 1 mM measured at 6 hrs by LC-MS/MS analysis in presence of acyl glucuronidation inhibitor (-)-borneol; assay type: ADME, cell-based; settings: 1000 µM
[6] = molecular target: T1, UDP-glucuronosyltransferase 1A3 (Homo sapiens, UniProt P35503); assay: Activity of human UGT1A3 expressed in HEK293 cells assessed as enzyme-mediated compound formation in cell culture medium treated with ketoprofen at 1 mM by LC-MS/MS analysis; assay type: ADME, cell-based; settings: hek293, 1000 µM, TDE = time-dependent effect
T1 sequence (P35503 whole entry): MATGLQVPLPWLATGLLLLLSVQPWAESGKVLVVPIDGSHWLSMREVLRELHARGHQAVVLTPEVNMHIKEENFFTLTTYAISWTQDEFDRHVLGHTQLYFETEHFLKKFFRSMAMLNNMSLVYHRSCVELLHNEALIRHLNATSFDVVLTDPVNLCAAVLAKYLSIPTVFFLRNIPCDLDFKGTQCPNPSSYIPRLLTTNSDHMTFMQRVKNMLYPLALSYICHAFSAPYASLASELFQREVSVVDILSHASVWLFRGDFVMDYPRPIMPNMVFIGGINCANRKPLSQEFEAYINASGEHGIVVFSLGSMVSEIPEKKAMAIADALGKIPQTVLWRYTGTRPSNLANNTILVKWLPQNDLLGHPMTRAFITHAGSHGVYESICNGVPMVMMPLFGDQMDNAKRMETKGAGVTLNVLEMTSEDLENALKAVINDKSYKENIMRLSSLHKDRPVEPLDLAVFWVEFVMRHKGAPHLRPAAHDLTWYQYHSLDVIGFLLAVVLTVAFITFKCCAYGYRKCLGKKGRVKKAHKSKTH
Procedure, shortened: (§2)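 HEK293 stably expressing human UGT1A3 (G418-selected), 2 x 10^5 cells/well in 1 mL DMEM with 0.5% FBS, exposed immediately to drug for 6, 12 or 24 h; DMSO ≤0.1% final. Cells and medium separated by centrifugation, cell fraction resuspended in PBS; aliquots mixed 1:1 with methanol/acetic acid (100:1), spun, supernatant analysed by LC-MS/MS. Triplicate determinations, mean ± SD.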

[7] = molecular target: T1, UDP-glucuronosyltransferase 1A3; assay: Activity of human UGT1A3 expressed in HEK293 cells assessed as enzyme-mediated compound formation in cell culture medium treated with ketoprofen at 1 mM measured at 6 to 24 hrs by LC-MS/MS analysis; assay type: ADME, cell-based; settings: hek293, 1000 µM; procedure, shortened: as §2
[8] = molecular target: T1, UDP-glucuronosyltransferase 1A3; assay: Activity of human UGT1A3 expressed in HEK293 cells assessed as enzyme-mediated compound formation per 2 x 10^5 cells treated with ketoprofen at 1 mM measured at 24 hrs by LC-MS/MS analysis; assay type: ADME, cell-based; settings: hek293, 24 h, 1000 µM; procedure, shortened: as §2
Nucleic Acid [9] = assay: Ratio of drug level in human hepatocytes to HEK293 cells expressing UGT1A3 treated with ibuprofen at 1 mM; assay type: ADME, cell-based, Hepatocyte; settings: 1000 µM; procedure, shortened: as §1
[10] = Drug level in cell culture medium treated with ibuprofen at 1 mM measured at 6 hrs by LC-MS/MS analysis in absence of acyl glucuronidation inhibitor (-)-borneol; assay type: physicochemical; settings: 1000 µM
[11] = molecular target: T1, UDP-glucuronosyltransferase 1A3; assay: Activity of human UGT1A3 expressed in HEK293 cells assessed as enzyme-mediated compound formation in cell culture medium treated with ibuprofen at 1 mM measured at 6 to 24 hrs by LC-MS/MS analysis; assay type: ADME, cell-based; settings: hek293, 1000 µM; procedure, shortened: as §2
[12] = molecular target: T1, UDP-glucuronosyltransferase 1A3; assay: Activity of human UGT1A3 expressed in HEK293 cells assessed as enzyme-mediated compound formation in cell culture medium treated with ibuprofen at 1 mM by LC-MS/MS analysis; assay type: ADME, cell-based; settings: hek293, 1000 µM, TDE = time-dependent effect; procedure, shortened: as §2
[13] = Drug level in cell culture medium treated with ibuprofen at 1 mM measured at 6 hrs by LC-MS/MS analysis in presence of acyl glucuronidation inhibitor (-)-borneol; assay type: physicochemical; settings: 1000 µM
Hepatocyte [14] = assay: Drug level in human hepatocytes assessed per 2 x 10^5 cells treated with ibuprofen at 1 mM measured at 6 hrs by LC-MS/MS analysis in absence of acyl glucuronidation inhibitor (-)-borneol; assay type: ADME, cell-based; settings: 1000 µM
Hepatocyte [15] = assay: Drug level in human hepatocytes assessed per 2 x 10^5 cells treated with ibuprofen at 1 mM measured at 6 hrs by LC-MS/MS analysis in presence of acyl glucuronidation inhibitor (-)-borneol; assay type: ADME, cell-based; settings: 1000 µM
[16] = molecular target: T1, UDP-glucuronosyltransferase 1A3; assay: Activity of human UGT1A3 expressed in HEK293 cells assessed as enzyme-mediated compound formation per 2 x 10^5 cells treated with ibuprofen at 1 mM measured at 24 hrs by LC-MS/MS analysis; assay type: ADME, cell-based; settings: hek293, 24 h, 1000 µM; procedure, shortened: as §2

Row | Drug metabolism [1] [pmol/mL] | Drug metabolism [2] [pmol/mL] | Ratio (Nucleic Acid [3]) | Drug metabolism (Hepatocyte [4]) [pmol] | Drug metabolism (Hepatocyte [5]) [pmol] | Drug metabolism [6] | Drug metabolism [7] [pmol/mL] | Drug metabolism [8] [pmol] | Ratio (Nucleic Acid [9]) | Drug metabolism [10] [pmol/mL] | Drug metabolism [11] [pmol/mL] | Drug metabolism [12] | Drug metabolism [13] [pmol/mL] | Drug metabolism (Hepatocyte [14]) [pmol] | Drug metabolism (Hepatocyte [15]) [pmol] | Drug metabolism [16] [pmol] | SMILES
1 | 54.9 | 436.8 | 6 | 6.8 | 1.7 | tde | 6.3 | 0.2 | – | – | – | – | – | – | – | – | CC(C(=O)O[C@@H]1O[C@H](C(=O)O)[C@@H](O)[C@H](O)[C@H]1O)c1cccc(C(=O)c2ccccc2)c1 (stereo partly specified)
2 | – | – | – | – | – | – | – | – | 6 | 1156.7 | 114.7 | tde | 126.5 | 27.7 | 3.5 | 7.2 | CC(C)Cc1ccc(C(C)C(=O)O[C@@H]2O[C@H](C(=O)O)[C@@H](O)[C@H](O)[C@H]2O)cc1 (stereo partly specified)
